According to ChEMBL document CHEMBL1153939, “Novel antagonists of serotonin-4 receptors: synthesis and biological evaluation of pyrrolothienopyrazines” (Bioorg Med Chem, 2009):
Activity calls are given as the source filed them. The calls are words filed in the database; no cut-off is given here.

How the values were obtained:
[1] = biological target: 5-hydroxytryptamine receptor 4 (Cavia porcellus) (UniProt O70528); experiment: Displacement of [3H]GR-113808 from 5HT4 receptor in guinea pig striatum membrane at 10 nM; type: cell membranes
In short: (§1)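 Guinea pig membranes (15 µg protein/mL) incubated 30 min at 37 °C with 0.6 nM [3H]GR113808 in 50 mM HEPES, pH 7.4, with fixed test concentrations. Nonspecific binding defined with 10 µM serotonin.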

Mus musculus [2] = experiment: Acute toxicity in NMRI mouse assessed as behavioral changes at subtoxic <1/4 dose of LD50, ip by CNS activity test; type: organism-based, Central nervous system; details: in vivo
In short: (§2)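 Male NMRI mice (20–24 g) given ip drug in saline (10 mL/kg), groups of 4. Behavioural and neurological changes scored against controls by a standardized observation technique at 30 min, 3 h and 24 h post-dose. Approximate LD50 derived from deaths counted at 24 h.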

Mus musculus [3] = experiment: Acute toxicity in NMRI mouse assessed as induction of convulsions at 100 to 300 mg/kg, ip by CNS activity test; type: organism-based, Central nervous system; set-up: dose 100-300 mg/kg, route intraperitoneal; details: in vivo; in short: as §2
Mus musculus [4] = experiment: Toxicity in NMRI mouse assessed as spontaneous alteration performance ar 0.3 to 3 mg/kg, ip by Y-maze test; type: organism-based; set-up: dose 0.3-3 mg/kg, route intraperitoneal; details: in vivo
In short: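 Spontaneous alternation in male NMRI mice. Drug given ip in saline at 0.3, 1 and 3 mg/kg, 30 min before testing, with or without scopolamine 1 mg/kg. Four groups per dose: control, scopolamine, drug alone, drug+scopolamine. Alternation % = actual alternations/(total arm entries − 2) × 100. ANOVA plus Fisher PLSD.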

Mus musculus [5] = experiment: Inhibition of scopolamine-induced immediate working memory deficit in NMRI mouse at 0.3 to 3 mg/kg, ip by Y-maze test; type: functional, organism-based
In short: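 Spontaneous alternation in male NMRI mice. Compound given ip in saline at 0.3, 1 and 3 mg/kg, 30 min before testing, alone or with scopolamine 1 mg/kg; four groups per dose (saline/saline, saline/scopolamine, compound/saline, compound/scopolamine). Alternation % = actual alternations / (total arm entries − 2) × 100.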

Mus musculus [6] = experiment: Antinociceptive activity against acetic acid-induced writhing in NMRI mouse assessed as number of stretches at 0.01 mg/kg, ip by writhing test; type: functional; details: route intraperitoneal
In short: (§3)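 Groups of 8 male NMRI mice (20–24 g). Compound or reference given ip in saline (10 mL/kg) 15 min before ip 0.6% aqueous acetic acid (10 mL/kg). Stretches (back arching, pelvic rotation, hind-limb extension) counted over 10 min, beginning 10 min after acid. ANOVA + Fisher PLSD versus control.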

Mus musculus [7] = experiment: Antinociceptive activity against acetic acid-induced writhing in NMRI mouse assessed as number of stretches at 0.1 mg/kg, ip by writhing test; type: functional; details: route intraperitoneal; in short: as §3
Mus musculus [8] = experiment: Antinociceptive activity against acetic acid-induced writhing in NMRI mouse assessed as number of stretches at 1 mg/kg, ip by writhing test; type: functional; details: route intraperitoneal; in short: as §3
[9] = biological target: 5-hydroxytryptamine receptor 3A (Homo sapiens) (UniProt P46098); experiment: Antagonist activity at 5HT3 receptor in hybrid NG108-15 cells assessed as inhibition of 5HT-induced current treated 1 min prior to agonist treatment by electrophysiology; type: functional, cell-based
In short: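 NG108-15 cells grown in DMEM-HG with 5% FBS and HAT, then differentiated on polylysine glass with 2% DMSO for 48 h followed by ≥24 h with 1 mM dibutyryl-cAMP. Whole-cell recording at −60 mV in HEPES saline, pH 7.3, with a CsCl/CsMeSO3 pipette solution. 5-HT 50 µM applied by gravity every 2.5 min.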

[10] = biological target: T1, 5-hydroxytryptamine receptor 1A (Homo sapiens, UniProt P08908); experiment: Displacement of [3H]8OH-DPAT from human recombinant 5HT1A receptor
T1 sequence (P08908 whole entry): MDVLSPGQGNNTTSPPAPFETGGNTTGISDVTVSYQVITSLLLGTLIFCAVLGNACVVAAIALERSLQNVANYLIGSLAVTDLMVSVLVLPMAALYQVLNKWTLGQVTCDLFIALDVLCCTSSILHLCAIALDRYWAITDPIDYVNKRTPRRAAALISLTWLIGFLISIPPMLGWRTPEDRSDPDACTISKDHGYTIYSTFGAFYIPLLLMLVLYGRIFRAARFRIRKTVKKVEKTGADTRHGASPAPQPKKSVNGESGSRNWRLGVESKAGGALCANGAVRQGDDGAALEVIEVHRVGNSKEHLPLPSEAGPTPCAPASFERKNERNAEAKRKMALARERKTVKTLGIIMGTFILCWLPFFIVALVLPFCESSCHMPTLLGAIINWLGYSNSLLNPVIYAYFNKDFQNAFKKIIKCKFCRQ

[11] = biological target: 5-hydroxytryptamine receptor 1B (Rattus norvegicus, UniProt P28564); experiment: Displacement of [3H]5OH-tryptamine form 5HT1B receptor in rat cerebral cortex; type: tissue-based
[12] = biological target: 5-hydroxytryptamine receptor 2A (Homo sapiens, UniProt P28223); experiment: Displacement of [3H]ketanserin form human recombinant 5HT2A receptor
[13] = biological target: T2, 5-hydroxytryptamine receptor 2C (Homo sapiens, UniProt P28335); experiment: Displacement of [3H]mesulergine from human recombinant 5HT2C receptor
T2 sequence (P28335 whole entry): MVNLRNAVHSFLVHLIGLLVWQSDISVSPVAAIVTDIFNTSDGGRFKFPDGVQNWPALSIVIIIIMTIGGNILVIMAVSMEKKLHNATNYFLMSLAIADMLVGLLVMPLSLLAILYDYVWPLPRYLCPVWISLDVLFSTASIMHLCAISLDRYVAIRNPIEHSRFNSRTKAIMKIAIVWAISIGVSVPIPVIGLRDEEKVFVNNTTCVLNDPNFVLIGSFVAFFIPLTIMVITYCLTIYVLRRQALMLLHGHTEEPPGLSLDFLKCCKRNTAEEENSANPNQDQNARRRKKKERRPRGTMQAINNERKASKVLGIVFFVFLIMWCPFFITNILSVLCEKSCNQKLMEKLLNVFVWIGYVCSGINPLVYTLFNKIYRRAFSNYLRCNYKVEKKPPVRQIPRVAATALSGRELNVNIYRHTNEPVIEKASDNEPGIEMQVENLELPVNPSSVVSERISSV

[14] = biological target: 5-hydroxytryptamine receptor 5A (Homo sapiens, UniProt P47898); experiment: Displacement of [3H]LSD form human recombinant 5HT5A receptor
[15] = biological target: 5-hydroxytryptamine receptor 6 (Homo sapiens, UniProt P50406); experiment: Displacement of [3H]LSD form human recombinant 5HT6 receptor
In short: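 Membranes from sf9 cells expressing human 5-HT6 (14 µg/mL) or 5-HT7 (38 µg/mL) incubated 90 min at 27 °C with 2 nM [3H]LSD in 50 mM Tris-HCl containing 10 mM MgSO4 and 0.5 mM EDTA. Nonspecific binding defined with clozapine (10 and 250 µM).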

[16] = biological target: Alpha-1A adrenergic receptor (Homo sapiens, UniProt P35348); experiment: Displacement of [3H]prazosin form human recombinant alpha1A adrenergic receptor
[17] = biological target: Alpha-1D adrenergic receptor (Homo sapiens, UniProt P25100); experiment: Displacement of [3H]prazosin form human recombinant Alpha-1D adrenergic receptor
[18] = biological target: 5-hydroxytryptamine receptor 4 (Cavia porcellus) (UniProt O70528); experiment: Displacement of [3H]GR-113808 from 5HT4 receptor in guinea pig striatum membrane at 1 uM; type: cell membranes; in short: as §1

Chain of 5-hydroxytryptamine receptor 4 (Cavia porcellus) (O70528 whole entry): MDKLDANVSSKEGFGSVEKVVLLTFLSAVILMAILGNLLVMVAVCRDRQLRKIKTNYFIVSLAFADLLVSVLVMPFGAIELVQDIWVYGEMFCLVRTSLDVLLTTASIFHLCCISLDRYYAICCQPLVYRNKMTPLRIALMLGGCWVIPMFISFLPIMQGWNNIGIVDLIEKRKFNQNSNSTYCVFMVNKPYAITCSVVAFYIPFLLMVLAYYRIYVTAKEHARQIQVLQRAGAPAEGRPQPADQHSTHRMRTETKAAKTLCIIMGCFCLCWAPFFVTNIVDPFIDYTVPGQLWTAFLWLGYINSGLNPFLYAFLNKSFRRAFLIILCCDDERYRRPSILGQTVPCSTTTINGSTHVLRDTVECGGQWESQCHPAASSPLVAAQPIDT
Chain of 5-hydroxytryptamine receptor 5A (P47898 whole entry): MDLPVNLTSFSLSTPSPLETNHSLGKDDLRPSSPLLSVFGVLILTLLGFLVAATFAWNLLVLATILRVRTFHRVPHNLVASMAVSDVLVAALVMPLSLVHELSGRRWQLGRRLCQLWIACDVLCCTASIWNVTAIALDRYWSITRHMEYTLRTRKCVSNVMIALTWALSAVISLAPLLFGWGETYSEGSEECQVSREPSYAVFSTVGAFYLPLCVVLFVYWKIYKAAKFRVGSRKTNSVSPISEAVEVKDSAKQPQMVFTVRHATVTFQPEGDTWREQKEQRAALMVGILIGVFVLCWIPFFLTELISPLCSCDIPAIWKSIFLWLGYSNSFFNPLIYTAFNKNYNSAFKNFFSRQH
Chain of 5-hydroxytryptamine receptor 2A (P28223 whole entry): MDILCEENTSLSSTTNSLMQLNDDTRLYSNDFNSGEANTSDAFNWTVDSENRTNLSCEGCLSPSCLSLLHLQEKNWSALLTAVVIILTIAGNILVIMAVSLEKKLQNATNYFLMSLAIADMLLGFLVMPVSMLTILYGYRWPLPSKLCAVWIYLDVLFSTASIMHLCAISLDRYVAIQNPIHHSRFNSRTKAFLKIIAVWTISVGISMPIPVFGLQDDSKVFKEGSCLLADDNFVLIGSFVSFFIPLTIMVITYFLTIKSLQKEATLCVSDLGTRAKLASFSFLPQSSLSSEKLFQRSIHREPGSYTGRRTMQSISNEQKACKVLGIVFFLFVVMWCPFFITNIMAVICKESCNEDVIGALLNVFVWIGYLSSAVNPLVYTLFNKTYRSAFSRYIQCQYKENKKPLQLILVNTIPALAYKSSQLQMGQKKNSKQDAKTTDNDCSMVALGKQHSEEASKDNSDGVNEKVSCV
Chain of Alpha-1A adrenergic receptor (P35348 whole entry): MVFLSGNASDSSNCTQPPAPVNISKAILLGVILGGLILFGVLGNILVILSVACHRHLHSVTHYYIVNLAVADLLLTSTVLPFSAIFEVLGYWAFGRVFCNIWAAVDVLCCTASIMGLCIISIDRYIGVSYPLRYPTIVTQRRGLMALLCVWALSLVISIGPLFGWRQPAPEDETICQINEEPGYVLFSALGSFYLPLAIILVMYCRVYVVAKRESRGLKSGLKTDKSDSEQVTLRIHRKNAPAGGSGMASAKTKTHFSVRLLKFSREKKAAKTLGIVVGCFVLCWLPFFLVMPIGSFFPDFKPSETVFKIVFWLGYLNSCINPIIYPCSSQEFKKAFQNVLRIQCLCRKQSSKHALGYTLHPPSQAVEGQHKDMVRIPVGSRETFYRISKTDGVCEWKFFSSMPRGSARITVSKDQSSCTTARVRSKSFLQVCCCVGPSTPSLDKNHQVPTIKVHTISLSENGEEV
Chain of 5-hydroxytryptamine receptor 1B (P28564 whole entry): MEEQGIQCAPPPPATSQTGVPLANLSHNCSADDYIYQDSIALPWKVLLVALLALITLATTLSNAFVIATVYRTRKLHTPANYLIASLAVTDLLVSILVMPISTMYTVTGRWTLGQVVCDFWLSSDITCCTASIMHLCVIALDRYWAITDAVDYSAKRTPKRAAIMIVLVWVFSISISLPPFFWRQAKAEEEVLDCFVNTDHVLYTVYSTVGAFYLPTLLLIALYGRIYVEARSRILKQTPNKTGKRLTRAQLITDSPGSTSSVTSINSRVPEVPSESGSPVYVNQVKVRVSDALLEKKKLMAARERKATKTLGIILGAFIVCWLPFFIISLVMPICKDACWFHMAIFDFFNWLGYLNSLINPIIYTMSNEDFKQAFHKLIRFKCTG
Chain of 5-hydroxytryptamine receptor 3A (Homo sapiens) (P46098 whole entry): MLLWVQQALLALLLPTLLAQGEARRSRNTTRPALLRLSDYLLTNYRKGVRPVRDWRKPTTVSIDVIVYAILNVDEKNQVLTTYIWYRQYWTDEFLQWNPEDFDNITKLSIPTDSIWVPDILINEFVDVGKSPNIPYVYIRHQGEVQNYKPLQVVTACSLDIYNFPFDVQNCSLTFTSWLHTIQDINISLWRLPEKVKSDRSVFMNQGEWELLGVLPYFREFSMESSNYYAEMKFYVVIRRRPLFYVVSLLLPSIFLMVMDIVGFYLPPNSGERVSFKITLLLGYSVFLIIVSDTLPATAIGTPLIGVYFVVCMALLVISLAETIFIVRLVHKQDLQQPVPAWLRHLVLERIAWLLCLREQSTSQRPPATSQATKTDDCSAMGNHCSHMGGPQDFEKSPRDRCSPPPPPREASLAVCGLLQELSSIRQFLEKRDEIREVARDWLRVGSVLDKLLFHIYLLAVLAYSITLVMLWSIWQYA
Chain of Alpha-1D adrenergic receptor (P25100 whole entry): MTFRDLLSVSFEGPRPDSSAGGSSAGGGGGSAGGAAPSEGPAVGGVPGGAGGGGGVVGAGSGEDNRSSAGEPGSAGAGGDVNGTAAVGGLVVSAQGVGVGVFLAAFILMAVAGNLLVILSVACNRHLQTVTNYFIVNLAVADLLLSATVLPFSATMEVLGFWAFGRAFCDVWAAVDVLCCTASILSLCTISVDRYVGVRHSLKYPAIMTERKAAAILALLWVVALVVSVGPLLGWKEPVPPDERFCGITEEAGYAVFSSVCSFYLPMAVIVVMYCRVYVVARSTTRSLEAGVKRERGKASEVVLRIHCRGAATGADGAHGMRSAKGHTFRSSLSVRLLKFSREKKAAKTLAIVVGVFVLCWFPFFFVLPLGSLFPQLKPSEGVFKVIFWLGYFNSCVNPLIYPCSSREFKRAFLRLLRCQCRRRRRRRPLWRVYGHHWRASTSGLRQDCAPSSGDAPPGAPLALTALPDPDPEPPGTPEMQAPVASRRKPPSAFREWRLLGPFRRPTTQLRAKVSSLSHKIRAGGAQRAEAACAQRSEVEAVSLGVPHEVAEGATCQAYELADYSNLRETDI
Chain of 5-hydroxytryptamine receptor 6 (P50406 whole entry): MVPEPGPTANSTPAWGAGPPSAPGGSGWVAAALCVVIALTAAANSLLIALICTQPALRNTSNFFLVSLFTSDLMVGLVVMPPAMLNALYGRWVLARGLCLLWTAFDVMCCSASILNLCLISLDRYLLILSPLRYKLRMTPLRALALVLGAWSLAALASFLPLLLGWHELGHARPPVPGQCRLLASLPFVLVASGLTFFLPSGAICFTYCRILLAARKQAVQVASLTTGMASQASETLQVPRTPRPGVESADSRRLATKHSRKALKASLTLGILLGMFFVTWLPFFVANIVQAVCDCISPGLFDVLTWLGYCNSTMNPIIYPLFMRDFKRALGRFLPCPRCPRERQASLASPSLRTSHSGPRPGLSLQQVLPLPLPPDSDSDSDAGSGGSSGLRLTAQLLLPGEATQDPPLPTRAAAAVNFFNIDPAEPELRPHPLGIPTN

Compound: CCCN1CCC(COc2nc3scc(C)c3n3cccc23)CC1
- inhibition [1]: 78%
- Activity (Mus musculus [2]): Toxic
- Activity (Mus musculus [3]): Toxic
- Activity (Mus musculus [4]): Non-toxic
- Activity (Mus musculus [5]): inactive
- Activity (Mus musculus [6]): 17.2
- Activity (Mus musculus [7]): 12.5
- Activity (Mus musculus [8]): 7.6
- Activity [9]: inactive
- IC50 [10]: 5010 nM
- IC50 [11]: > 10000 nM
- IC50 [12]: > 10000 nM
- IC50 [13]: 72.4 nM
- IC50 [14]: > 10000 nM
- IC50 [15]: > 10000 nM
- IC50 [16]: 74.1 nM
- IC50 [17]: 204 nM
- inhibition [18]: 100%
